# Counter-ions that a name gives are not always drawn.
# Tests used:
# HL-60 = experiment: Growth inhibition of human HL60 cells measured after 3 days by trypan blue assay; assay type: functional; conditions: HL-60, 72 h
# How it was run: (§1)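 Human leukemia cells exposed to compound for 3 days. Growth assessed by trypan blue method with total cell counts, and inhibition calculated relative to untreated control cells. GI50 taken as the concentration giving 50% growth inhibition. Doxorubicin hydrochloride and gambogic acid included as positive controls.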
# K562 = experiment: Growth inhibition of human K562 cells measured after 3 days by trypan blue assay; assay type: functional; conditions: K562, 72 h; how it was run: as §1
GI50 (HL-60) [µM],GI50 (K562) [µM],SMILES
1.1,2.1,CC(C)=CC[C@@]12OC(C)(C)[C@H]3C[C@H](C=C4C(=O)c5c(O)cc6c(c5O[C@]431)C(C)(C)[C@H](CO)O6)C2=O
1.9,3.6,CC(C)=CC[C@@]12OC(C)(C)C3C[C@H](C=C4C(=O)c5c(O)cc6c(c5O[C@]431)C(C)(C)[C@H](C)O6)C2=O
6.5,3.5,C=CC(C)(C)c1c(O)cc(O)c2c1O[C@]13CC4[C@H]([C@@H](OC)C1C2=O)[C@@](CC=C(C)C)(OC4(C)C)C3=O (some centres undefined)
0.2,0.8,C=CC(C)(C)c1c(OC)cc(O)c2c1OC13C(=CC4CC1C(C)(C)OC3(CC=C(C)C)C4=O)C2=O (centres undefined)
1.1,2.1,CC(C)=CC[C@@]12OC(C)(C)[C@H]3C[C@H](C=C4C(=O)c5c(O)cc6c(c5O[C@]431)C(C)(C)[C@@H](CO)O6)C2=O
1,1.5,C=CC(C)(C)c1c(OC)cc(O)c2c1OC13CC4C(C=C1C2=O)C(CC=C(C)C)(OC4(C)C)C3=O (centres undefined)
0.8,1.3,C=CC(C)(C)c1c(O)cc(O)c2c1OC13CC4C(C=C1C2=O)C(CC=C(C)C)(OC4(C)C)C3=O (centres undefined)
0.9,1.6,CC(C)=CCC12OC(C)(C)C3CC4(Oc5c(c(O)cc6c5C(C)(C)[C@H](C)O6)C(=O)C4=CC31)C2=O (some centres undefined)
4.5,2.1,C=CC(C)(C)c1c(O)cc(O)c2c1O[C@]13[C@H](C2=O)[C@@H](OCC)[C@@H]2C[C@H]1C(C)(C)OC3(CC=C(C)C)C2=O
0.7,1.7,CC(C)=CCC12OC(C)(C)C3CC4(Oc5c(c(O)cc6c5C(C)(C)[C@@H](C)O6)C(=O)C4=CC31)C2=O (some centres undefined)
0.02,0.02,COc1cccc2c1C(=O)c1c(O)c3c(c(O)c1C2=O)C[C@@](O)(C(=O)CO)C[C@@H]3O[C@H]1C[C@H](N)[C@H](O)[C@H](C)O1 [DOXORUBICIN HYDROCHLORIDE]
8.8,3.8,C=CC(C)(C)c1c(O)cc(O)c2c1O[C@]13[C@H](C2=O)[C@@H](OC)[C@@H]2C[C@H]1C(C)(C)O[C@@]3(/C=C/C(C)(C)O)C2=O
3.4,1.6,C=CC(C)(C)c1c(O)cc(OC)c2c1OC13C(C2=O)[C@@H](OC)[C@@H]2C[C@H]1C(C)(C)O[C@@]3(CC=C(C)C)C2=O (some centres undefined)
0.4,1,C=CC(C)(C)c1c(O)cc(O)c2c1OC13C(=CC4CC1C(C)(C)OC3(CC=C(C)C)C4=O)C2=O (centres undefined)
1.2,2.1,CC(C)=CC[C@@]12OC(C)(C)[C@H]3C[C@H](C=C4C(=O)c5c(O)cc6c(c5O[C@]431)C(C)(C)[C@@H](C)O6)C2=O
7.3,3.4,C=CC(C)(C)c1c(O)cc(O)c2c1O[C@]13C(C2=O)[C@@H](OC)[C@@H]2C[C@H]1C(C)(C)O[C@@]3(CC=C(C)C)C2=O (some centres undefined)

SMILES,GI50 (HL-60) [µM],GI50 (K562) [µM]
CC(C)=CCC[C@]1(C)C=Cc2c(O)c3c(c(CC=C(C)C)c2O1)O[C@]12C(=C[C@@H]4C[C@H]1C(C)(C)O[C@@]2(C/C=C(/C)C(=O)O)C4=O)C3=O [GAMBOGIC ACID],0.3,0.6

# Source: ChEMBL document CHEMBL4251713, “Bioassay- and Chemistry-Guided Isolation of Scalemic Caged Prenylxanthones from the Leaves of Garcinia bracteata” (2018)
